APTT data for 25 molecules are collected here from ChEMBL document CHEMBL1133654, “Studies directed at the use of a parallel synthesis matrix to increase throughput in an in vivo assay” (2000).

Structures are written as SMILES.

A short description of the assay: Mean plasma clotting time (APTT) was measured following a single colonic dose with heparin in rats. The format is functional, Rattus norvegicus. A digest of the protocol: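 Male Sprague-Dawley rats (300-350 g, fasted 12 h, groups of 5) were anesthetized with ketamine 44 mg/kg im and given one colonic dose (1 mL/kg) by catheter through the anus. Dosing was delivery agent 50 mg/kg plus heparin 25 mg/kg for single agents, or 50 mg/kg for mixtures, as a sonicated solution of apparent pH about 7. Citrated cardiac blood was taken at 0-1.5 h, and mean peak plasma APTT was reported.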
With `O=C(O)CCCCCCCCCNC(=O)c1ccccc1F`, the APTT is 27 s. In the case of `O=C(O)CCCCCCCCCCCNC(=O)c1ccccc1` it was 24 s. Under `O=C(O)CCCCCCCCCCCNC(=O)c1ccccc1F` stands 33 s. In the case of `Cc1ccccc1C(=O)NCCCCCCCCCC(=O)O` it was 34 s; in that of `O=C(O)CCCCCNC(=O)c1ccccc1F`, 28 s. `O=C(O)CCCNC(=O)c1ccccc1F` registered an APTT of 22 s.

Regarding `Cc1ccccc1C(=O)NCCCCCC(=O)O`, the APTT worked out at 26 s.

As for `COc1ccccc1C(=O)NCCCCCCCCCC(=O)O`, the APTT was determined as 50 s.

As to `COc1ccccc1C(=O)NCCCCCCCCCCCC(=O)O`, the APTT is 54 s.

In turn, `Cc1ccccc1C(=O)NCCCCCCCCCCCC(=O)O` registered an APTT of 30 s. In the case of `O=C(O)CCCCCNC(=O)c1ccccc1` it was 33 s.

The molecule `O=C(O)CCCNC(=O)c1ccccc1` displayed an APTT of 22 s. Molecule `O=C(O)CCCCCCCCCNC(=O)c1ccccc1` returned an APTT of 31 s. In the case of `O=C(O)CCCCCCCNC(=O)c1ccccc1` it was 21 s; in that of `COc1ccccc1C(=O)NCCCCCCCC(=O)O`, 27 s. Molecule `Cc1ccccc1C(=O)NCCCCCCCC(=O)O` showed an APTT of 23 s. `O=C(O)CCCCCCCNC(=O)c1ccccc1F` yielded an APTT of 25 s. Under `O=C(O)CCCNC(=O)c1ccccc1O` stands 31 s.

Turning to `O=C(O)CCCCCCCCCCCNC(=O)c1ccccc1O`, the APTT is listed as 86 s. The molecule `O=C(O)CCCCCCCCCNC(=O)c1ccccc1O` came in with an APTT of 153 s. Take `O=C(O)CCCCCNC(=O)c1ccccc1O`: the APTT came out at 24 s. Under `COc1ccccc1C(=O)NCCCCCC(=O)O` stands 31 s; under `Cc1ccccc1C(=O)NCCCC(=O)O`, 24 s.

Molecule `COc1ccccc1C(=O)NCCCC(=O)O` gave an APTT of 26 s. Under `O=C(O)CCCCCCCNC(=O)c1ccccc1O` [SALCAPROZIC ACID] stands 125 s.
